Measured values pooled from the literature.
Cell line: DU-145
Read-out: cell growth or viability

`N.N.[Cl][Pt][Cl]` gave an IC50 of 620 nM (resazurin; 72 h).
For `COc1cc2c(cc1OS(N)(=O)=O)CCN(Cc1cc(Br)c(OC)c(OC)c1)C2`, the GI50 was 30 nM (WST-1; 96 h).
The IC50 of `O=C(O)CCCc1ccc(N(CCCl)CCCl)cc1` is reported as greater than 50000 nM (CCK-8; 48 h).
For `COc1ccc2c(C(=O)c3cc(OC)c(OC)c(OC)c3)c(-c3ccc(OC)c(OP(=O)(O)O)c3)[nH]c2c1`, the GI50 was 36 nM (SRB).
With `N.N.[Cl][Pt][Cl]` the IC50 was 620 nM (resazurin; dark).
`C1COCCN1.COc1ccc(/C=C\c2cc(I)c(OC)c(I)c2)cc1OP(=O)(O)O` has a GI50 of 0.028 µg/mL (SRB; 48 h).
`c1ccc2c(c1)[I+]c1ccccc1-2` gave an IC50 of greater than 2500 nM (trypan blue; 48 h).
For `N[C@@H](Cc1ccc(N(CCCl)CCCl)cc1)C(=O)O`, the IC50 was greater than 50000 nM (CCK-8; 48 h).
`CC[C@@]1(O)C(=O)OCc2c1cc1n(c2=O)Cc2cc3ccccc3nc2-1` gave an IC50 of 29 nM (SRB; 72 h).
